# Results gathered from unrelated publications.
# Target: Proto-oncogene tyrosine-protein kinase ROS (ROS1, Homo sapiens, UniProt P08922)
Structure (SMILES),observed,action,technique,concentration,endpoint,value
COCCOc1nc(-c2ccc(Cl)nc2)nc2c1CN(C(=O)c1ncn3ccccc13)CC2,cell-free assay,,competition with immobilised ligand,0.1 µM,remaining binding,100%
CN1CC(Oc2cnc(C#N)cc2-c2ccn3nc(NC(=O)C4CC4)cc3c2)C1,enzyme activity,inhibitor,,1 µM,inhibition,8%
COc1cc2nccc(Oc3ccc(NC(=O)c4c5n(n(-c6ccc(F)cc6)c4=O)CCCC5)cc3)c2cc1OC,enzyme activity,inhibitor,,0.1 µM,inhibition,26%
O=C1NC(c2ccccn2)Sc2ccccc21 (stereo not drawn),cell-free assay,,competition with immobilised ligand,1 µM,remaining binding,95%
CC(C)(C)c1nc2c(s1)c1nc(N)ncc1c1ccc(NS(=O)(=O)c3c(F)cccc3F)c(F)c12,enzyme activity,inhibitor,radiometric,1 µM,remaining activity,109%
CCOCCn1cc(C(=O)Nc2ccc(-n3nc(-c4cccnc4)cc3C(F)(F)F)cn2)ccc1=O,cell-free assay,,competition with immobilised ligand,1 µM,remaining binding,100%
Cc1ccc(C(=O)NCc2ccsc2)cc1C#Cc1cn(C(C)C)c2ncnc(N)c12,enzyme activity,inhibitor,,1 µM,activity vs control,92%
COc1cc2c(Nc3ccc(Br)cc3F)ncnc2cc1OCC1CCN(C)CC1,cell-free assay,,,0.5 µM,remaining signal,76.5%
Cc1sc(C(=O)NC2COC2)cc1-n1cc(NC(=O)Nc2c(F)cccc2Cl)cn1,enzyme activity,inhibitor,,10 µM,remaining activity,102%
Cc1ccc(Nc2nccc(N(C)c3ccc4c(C)n(C)nc4c3)n2)cc1S(N)(=O)=O,enzyme activity,inhibitor,,10 µM,inhibition,13%
CC/C(=N\NC(=O)NCc1cccc(O)c1)c1ccc(O)c(C)c1O,enzyme activity,inhibitor,,0.1 µM,inhibition,2.5%
CCC(=O)N[C@@H]1CC[C@H](C(=O)N(C)c2ccc(-c3nc4ccccc4o3)cc2)C1,cell-free assay,,competition with immobilised ligand,1 µM,remaining binding,100%
CNCc1ccc(-c2cc(-c3nc(-c4ccc(S(=O)(=O)C(C)C)cc4)cnc3N)on2)cc1,enzyme activity,inhibitor,,2 µM,inhibition,4%
CC1=C(C#N)C(c2ccc3c(c2)c(NC(=O)c2ccccc2C)nn3C)C(C#N)=C(C)N1,cell-free assay,,competition with immobilised ligand,1 µM,remaining binding,100%
C[S+]([O-])c1ccc(-c2nc(-c3ccncc3)c(-c3ccc(F)cc3)[nH]2)cc1 (stereo not drawn),cell-free assay,,,0.5 µM,remaining signal,94.4%
CCCS(=O)(=O)Nc1ccc(F)c(C(=O)c2c[nH]c3ncc(-c4ccc(Cl)cc4)cc23)c1F,enzyme activity,inhibitor,,1 µM,inhibition,< 10%
CNC(=O)c1cc(Oc2ccc(NC(=O)Nc3ccc(Cl)c(C(F)(F)F)c3)cc2)ccn1,cell-free assay,,,0.5 µM,remaining signal,95.7%
COc1cc2ncnc(Nc3ccc(Oc4ccccc4)c(C)c3C)c2cc1OC,enzyme activity,inhibitor,,1 µM,inhibition,-2%
